Experiments:
[1] = target: T1, C-C chemokine receptor type 2 (Homo sapiens, UniProt P41597); experiment: Displacement of [125I]hMCP1 from human CCR2 receptor expressed in CHO cells; assay type: cell-based
Method in brief: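 CHO cells expressing human CCR2b (5 × 10⁴) incubated 60 min at room temperature with ¹²⁵I-hMCP-1 (20–50 pM) plus varied competitor concentrations in 50 mM Hepes, 5 mM MgCl₂, 1 mM CaCl₂, pH 7.4. Stopped by filtration on polyethyleneimine-presoaked GF/B filters, washed with 25 mM Hepes pH 7.5/500 mM NaCl. IC50 is the average of triplicate measurements.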
Target sequence in this assay (P41597 whole entry): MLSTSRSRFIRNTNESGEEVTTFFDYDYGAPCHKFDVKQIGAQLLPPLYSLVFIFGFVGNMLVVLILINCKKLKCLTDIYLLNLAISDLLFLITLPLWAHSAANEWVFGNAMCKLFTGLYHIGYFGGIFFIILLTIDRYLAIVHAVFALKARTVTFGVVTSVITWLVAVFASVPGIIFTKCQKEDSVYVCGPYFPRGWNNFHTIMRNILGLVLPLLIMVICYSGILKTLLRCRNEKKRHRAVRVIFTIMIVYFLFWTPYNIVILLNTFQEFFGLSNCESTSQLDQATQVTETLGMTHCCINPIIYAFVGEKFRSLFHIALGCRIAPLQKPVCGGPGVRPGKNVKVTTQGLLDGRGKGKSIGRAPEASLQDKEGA

[2] = AUC in Sprague-Dawley rat at 3 mg/kg, po; assay type: ADME, organism-based; set-up: dose 3 mg/kg, route oral; settings: plasma
[3] = Tmax in Sprague-Dawley rat at 3 mg/kg, po; assay type: ADME, organism-based; set-up: dose 3 mg/kg, route oral; settings: in vivo
[4] = Cmax in Sprague-Dawley rat at 3 mg/kg, po; assay type: ADME, organism-based; set-up: dose 3 mg/kg, route oral; settings: in vivo
[5] = Oral bioavailability in Sprague-Dawley rat at 3 mg/kg; assay type: ADME, organism-based; settings: in vivo
[6] = AUC in Beagle dog at 2 mg/kg, po; assay type: ADME, organism-based, Canis lupus familiaris; set-up: dose 2 mg/kg, route oral; settings: plasma
[7] = Tmax in Beagle dog at 2 mg/kg, po; assay type: ADME, organism-based, Canis lupus familiaris; set-up: dose 2 mg/kg, route oral; settings: in vivo
[8] = Cmax in Beagle dog at 2 mg/kg, po; assay type: ADME, organism-based, Canis lupus familiaris; set-up: dose 2 mg/kg, route oral; settings: in vivo
[9] = Oral bioavailability in Beagle dog at 2 mg/kg; assay type: ADME, organism-based, Canis lupus familiaris; settings: in vivo
[10] = AUC in rhesus monkey at 2 mg/kg, po; assay type: ADME, organism-based, Macaca mulatta; set-up: dose 2 mg/kg, route oral; settings: plasma
[11] = Tmax in rhesus monkey at 2 mg/kg, po; assay type: ADME, organism-based, Macaca mulatta; set-up: dose 2 mg/kg, route oral; settings: in vivo
[12] = Cmax in rhesus monkey at 2 mg/kg, po; assay type: ADME, organism-based, Macaca mulatta; set-up: dose 2 mg/kg, route oral; settings: in vivo
[13] = Oral bioavailability in rhesus monkey at 2 mg/kg; assay type: ADME, organism-based, Macaca mulatta; settings: in vivo
[14] = target: T1, C-C chemokine receptor type 2; experiment: Displacement of [125I]hMCP1 from human CCR2 receptor expressed in CHO cells at 1 uM; assay type: cell-based
Target sequence in this assay (P41597 whole entry, looked up): as the sequence (P41597 whole entry) above

Row | Structure (SMILES) | IC50 [1] [nM] | further results
1 | CCC1COCCC1N[C@@H]1CC[C@@](C(=O)NCc2cc(C(F)(F)F)cc(C(F)(F)F)c2)(C(C)C)C1 (stereo in doubt; 61) | 5.6 | –
2 | CCC1COCCC1N[C@@H]1CC[C@@](C(=O)NCc2cc(C(F)(F)F)cc(C(F)(F)F)c2)(C(C)C)C1 (stereo in doubt; 46) | 3 | –
3 | CC(C)[C@]1(C(=O)NCc2cc(C(F)(F)F)cc(C(F)(F)F)c2)CC[C@@H](NC2CCCCC2)C1 | 64 | –
4 | CCC1COCCC1N[C@@H]1CC[C@@](C(=O)NCc2cc(C(F)(F)F)cc(C(F)(F)F)c2)(C(C)C)C1 (stereo in doubt; 62) | 3 | –
5 | CC(C)[C@]1(C(=O)NCc2cc(C(F)(F)F)cc(C(F)(F)F)c2)CC[C@@H](NC2CCS(=O)(=O)CC2)C1 | 631 | –
6 | CC(C)[C@]1(C(=O)NCc2cc(C(F)(F)F)cc(C(F)(F)F)c2)CC[C@@H](NCC2CCOCC2)C1 | 362 | –
7 | CC(C)[C@]1(C(=O)NCc2cc(C(F)(F)F)cc(C(F)(F)F)c2)CC[C@@H](NC2CCOc3ccccc32)C1 (some centres undefined) | 419 | –
8 | CC(C)[C@]1(C(=O)NCc2cc(C(F)(F)F)cc(C(F)(F)F)c2)CC[C@@H](NC2CCOC2)C1 (some centres undefined) | 85 | –
9 | CC1COCCC1N[C@@H]1CC[C@@](C(=O)NCc2cc(C(F)(F)F)cc(C(F)(F)F)c2)(C(C)C)C1 (stereo in doubt; 45) | 1.5 | –
10 | CC(C)[C@]1(C(=O)NCc2cc(C(F)(F)F)cc(C(F)(F)F)c2)CC[C@@H](NC2CCSCC2)C1 | 22 | –
11 | CC(C)[C@]1(C(=O)NCc2cc(C(F)(F)F)cc(C(F)(F)F)c2)CC[C@@H](NC2CCCOC2)C1 (some centres undefined) | 56 | –
12 | CC(C)[C@]1(C(=O)NCc2cc(C(F)(F)F)cc(C(F)(F)F)c2)CC[C@@H](NC2CCOCC2(O)C(F)(F)F)C1 (some centres undefined) | 765 | –
13 | CC(C)[C@]1(C(=O)NCc2cc(C(F)(F)F)cc(C(F)(F)F)c2)CC[C@@H](NC2CCOCC2C(F)(F)F)C1 (some centres undefined) | 5.5 | –
14 | CCCC1COCCC1N[C@@H]1CC[C@@](C(=O)NCc2cc(C(F)(F)F)cc(C(F)(F)F)c2)(C(C)C)C1 (some centres undefined) | 7.8 | –
15 | CC(C)[C@]1(C(=O)NCc2cc(C(F)(F)F)cc(C(F)(F)F)c2)CC[C@@H](N[C@H]2CCOC[C@H]2C)C1 | – | AUC [2]: 0.76 µM·h; Tmax [3]: 15 min; Cmax [4]: 735 nM; bioavailability [5]: 42%; AUC [6]: 0.62 µM·h; Tmax [7]: 45 min; Cmax [8]: 422 nM; bioavailability [9]: 28%; AUC [10]: 0.01 µM·h; Tmax [11]: 60 min; Cmax [12]: 4 nM; bioavailability [13]: 2%
16 | CC(C)[C@]1(C(=O)NCc2cc(C(F)(F)F)cc(C(F)(F)F)c2)CC[C@@H](NC2CCCCCC2)C1 | 175 | –
17 | CC(C)[C@]1(C(=O)NCc2cc(C(F)(F)F)cc(C(F)(F)F)c2)CC[C@@H](NC2CCOCC2C2CC2)C1 (some centres undefined) | 123 | –
18 | CC1COCCC1N[C@@H]1CC[C@@](C(=O)NCc2cc(C(F)(F)F)cc(C(F)(F)F)c2)(C(C)C)C1 (stereo in doubt; 57) | 42 | –
19 | CC(C)[C@]1(C(=O)NCc2cc(C(F)(F)F)cc(C(F)(F)F)c2)CC[C@@H](NC2CCOCC2)C1 | 4.6 | –

Row | Structure (SMILES) | IC50 [1] [nM] | further results
20 | Cc1ccc(-c2ccc3c(c2)C=C(C(=O)Nc2ccc(C[N+](C)(C)C4CCOCC4)cc2)CCC3)cc1 | 28 | –
21 | CC(C)[C@]1(C(=O)NCc2cc(C(F)(F)F)cc(C(F)(F)F)c2)CC[C@@H](NC2CCc3ccccc3C2)C1 (some centres undefined) | 239 | –
22 | CC(C)[C@]1(C(=O)NCc2cc(C(F)(F)F)cc(C(F)(F)F)c2)CC[C@@H](NC2Cc3ccccc3C2)C1 | 187 | –
23 | CC(C)[C@]1(C(=O)NCc2cc(C(F)(F)F)cc(C(F)(F)F)c2)CC[C@@H](NC2CCOCC2F)C1 (stereo in doubt; 63) | 259 | –
24 | CCC1COCCC1N[C@@H]1CC[C@@](C(=O)NCc2cc(C(F)(F)F)cc(C(F)(F)F)c2)(C(C)C)C1 (stereo in doubt; 60) | 141 | –
25 | CC(C)[C@]1(C(=O)NCc2cc(C(F)(F)F)cc(C(F)(F)F)c2)CC[C@@H](NC2CCc3ccccc32)C1 (some centres undefined) | 77 | –
26 | CC(C)[C@]1(C(=O)NCc2cc(C(F)(F)F)cc(C(F)(F)F)c2)CC[C@@H](NC2CCCC2)C1 | 156 | –
27 | CC(C)[C@]1(C(=O)NCc2cc(C(F)(F)F)cc(C(F)(F)F)c2)CC[C@@H](NC2CCSC2)C1 (some centres undefined) | 36 | –
28 | CC(C)[C@]1(C(=O)NCc2cc(C(F)(F)F)cc(C(F)(F)F)c2)CC[C@@H](NC2CCCOCC2)C1 (some centres undefined) | 30 | –
29 | CC1COCC(C)C1N[C@@H]1CC[C@@](C(=O)NCc2cc(C(F)(F)F)cc(C(F)(F)F)c2)(C(C)C)C1 (some centres undefined) | 7 | –
30 | CC(C)[C@]1(C(=O)NCc2cc(C(F)(F)F)cc(C(F)(F)F)c2)CC[C@@H](NC2CCNCC2)C1 | – | Activity [14]: 21%
31 | CC(C)[C@]1(C(=O)NCc2cc(C(F)(F)F)cc(C(F)(F)F)c2)CC[C@@H](NC2CCOCC2F)C1 (stereo in doubt; 64) | 14.3 | –
32 | CC(C)[C@]1(C(=O)NCc2cc(C(F)(F)F)cc(C(F)(F)F)c2)CC[C@@H](NC2CCOCC2(C)C)C1 (some centres undefined) | 230 | –
33 | CC1COCCC1N[C@@H]1CC[C@@](C(=O)NCc2cc(C(F)(F)F)cc(C(F)(F)F)c2)(C(C)C)C1 (stereo in doubt; 59) | 1.2 | –
34 | CC(C)[C@]1(C(=O)NCc2cc(C(F)(F)F)cc(C(F)(F)F)c2)CC[C@@H](NC2CCC2)C1 | 193 | –
35 | CC1CC(N[C@@H]2CC[C@@](C(=O)NCc3cc(C(F)(F)F)cc(C(F)(F)F)c3)(C(C)C)C2)CCO1 (some centres undefined) | 28 | –
36 | CC(C)[C@]1(C(=O)NCc2cc(C(F)(F)F)cc(C(F)(F)F)c2)CC[C@@H](NC2CCOCC2O)C1 (some centres undefined) | 51 | –
37 | CC(C)[C@]1(C(=O)NCc2cc(C(F)(F)F)cc(C(F)(F)F)c2)CC[C@@H](NC2CCOCC2F)C1 (stereo in doubt; 50) | 6 | –
38 | CC1COCCC1N[C@@H]1CC[C@@](C(=O)NCc2cc(C(F)(F)F)cc(C(F)(F)F)c2)(C(C)C)C1 (stereo in doubt; 58) | 4 | –

From ChEMBL document CHEMBL1153317, “Design, synthesis, and structure-activity relationship of novel CCR2 antagonists” (Bioorg Med Chem Lett, 2009)
